PubChem BioAssay
Calls of active or inactive are those of the source.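 Rule for the calls, unless noted: active = fluorescence slope after compound addition differing from the mean of all tested samples at 99.7% confidence, mostly higher but some lower; inactive = the rest.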

Assays:
[1] = inhibitors of TNFa-induced NFkB p65 translocation, primary screen, imaging, HUVEC, MLSMR starter and 10KST1 sets (AID 438;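 active = inhibition above 20% together with a positive visual image hit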;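 note: compound added about 3h40 before a 20 min TNFalpha stimulation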;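 for inhibition: signal is the nuclear over cytoplasmic p65 intensity ratio per well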); conditions: HUVEC TNFa-induced p65 nuclear translocation; cell count: measured here: nuclei count (cytotoxicity indicator), at 2.08 µM; inhibition: at 2 µM, stronger effect = higher value, 0% TNFa-plus-vehicle, 100% no-TNFa wells
[2] = reduction of polyQ htt aggregates in cells – imaging, exon1htt(103Q)mCFP cells, high-content imaging, primary screen (AID 483;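 active = visual image review flags a hit and inhibition of aggregation exceeds 20%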;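 note: compound exposure lasted 3 days before fixation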;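 for nuclei count: percent of the per-plate median nuclei count of sample wells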); conditions: exon1htt(103Q)mCFP cell line, aggregate imaging, at 2 µM; inhibition of aggregation: stronger effect = higher value; nuclei count: measured here: cell count, toxicity
[3] = endothelial E-selectin expression blockers – imaging, HUVEC, immunofluorescence, MLSMR starter and 10KST1 sets, primary screen (AID 487;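 active = visually confirmed hit in the image check and inhibition above 20%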;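 for inhibition: signal is fraction of cell area covered by stained E-selectin grains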;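 for nuclei count: 100% = median nuclei count of all wells on the same plate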); conditions: HUVEC TNFalpha-induced E-selectin immunofluorescence imaging, at 2 µM; inhibition: stronger effect = higher value; nuclei count: measured here: cell number, toxicity
[4] = target: Voltage-gated potassium channel subunit beta-2 (Rattus norvegicus) (UniProt P62483); experiment: inhibitors of rat Kvbeta2 reductase activity – biochemical, NADPH fluorescence, primary screen (AID 622;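 active = fluorescence slope higher than the sample average by over 3 SD, cut at about -0.22 in these data, passing the limit was not always enough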;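 note: slope of raw intensity against log time taken from 70 to 1610 s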); conditions: recombinant KvBeta, 4-cyanobenzaldehyde reduction, at 10 µM, stronger effect = higher value
Voltage-gated potassium channel subunit beta-2 (Rattus norvegicus), sequence (P62483 whole entry, looked up): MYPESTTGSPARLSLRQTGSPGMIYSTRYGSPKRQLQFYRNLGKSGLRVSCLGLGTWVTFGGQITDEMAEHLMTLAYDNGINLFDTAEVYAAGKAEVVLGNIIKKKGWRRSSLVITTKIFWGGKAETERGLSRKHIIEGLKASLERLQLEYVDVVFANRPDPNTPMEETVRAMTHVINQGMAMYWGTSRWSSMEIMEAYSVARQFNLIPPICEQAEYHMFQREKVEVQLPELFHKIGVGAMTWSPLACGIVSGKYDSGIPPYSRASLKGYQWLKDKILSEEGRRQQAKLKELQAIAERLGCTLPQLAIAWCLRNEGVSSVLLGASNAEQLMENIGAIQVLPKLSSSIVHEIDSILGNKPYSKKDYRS

[5] = target: Voltage-gated potassium channel subunit beta-2 (Rattus norvegicus) (UniProt P62483); experiment: enhancers of rat Kvbeta2 NADPH turnover – biochemical, NADPH fluorescence, primary screen (AID 623;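 active = NADPH fluorescence slope more negative than the mean of all samples by about 3 SD, 99.7% confidence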;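 note: fluorescence intensity change per second fitted from 20 to 320 s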); conditions: Recombinant KvBeta, NADPH fluorescence decrease slope, 10 min; at 10 µM; stronger effect = lower value
[6] = target: Muscarinic acetylcholine receptor M4 (Homo sapiens) (UniProt P08173); experiment: M4-linked GIRK flux change, two-sided – cell-based, HEK293 M4/GIRK, thallium flux, BTC-AM, M4 allosteric agonist project, primary screen (AID 625); conditions: at 10 µM, actives lie on both sides;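 note: thallium influx through GIRK channels coupled to M4 in HEK293 cells with BTC-AM dye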
Muscarinic acetylcholine receptor M4 (Homo sapiens), sequence (P08173 whole entry, looked up): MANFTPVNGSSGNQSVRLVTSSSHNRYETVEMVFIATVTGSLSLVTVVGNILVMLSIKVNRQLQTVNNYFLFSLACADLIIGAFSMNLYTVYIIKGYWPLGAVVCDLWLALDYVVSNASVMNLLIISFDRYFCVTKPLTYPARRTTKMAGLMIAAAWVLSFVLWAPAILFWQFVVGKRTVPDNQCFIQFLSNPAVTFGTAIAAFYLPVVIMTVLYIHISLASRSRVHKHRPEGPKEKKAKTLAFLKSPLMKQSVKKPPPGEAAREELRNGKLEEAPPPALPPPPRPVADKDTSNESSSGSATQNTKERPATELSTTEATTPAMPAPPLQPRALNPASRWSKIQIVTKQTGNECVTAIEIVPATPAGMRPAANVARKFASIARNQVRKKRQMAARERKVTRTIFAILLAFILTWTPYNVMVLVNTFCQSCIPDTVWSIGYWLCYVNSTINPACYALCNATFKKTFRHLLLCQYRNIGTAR
Summary of the method: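 assay system = HEK293 cells with M4 receptor and GIRK channels | medium = pH 7.3 thallium assay buffer | doses = 10 µM final, single point | timing = cells overnight at 37 °C, BTC-AM loading 1 h, reads 2 min total | signal = BTC-AM fluorescence, 1 Hz kinetic reads | read-out = post-addition slope, 15–24 s, of baseline-normalized fluorescence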

[7] = blockers of RIG-like receptor reporter activation – cell-based, Sendai virus stimulus, luciferase, 10K MLSCN set, TLR/RLR signaling modifier project, primary screen (AID 602276;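 active = inhibition at or above 50% at 10 µM; inactive = inhibition below 50%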;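 note: firefly luciferase from ISG56 promoter only with Renilla not read in this screen; 0% = Sendai virus plus DMSO and 100% = medium plus DMSO without virus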); conditions: HEK293 RL24 IRF3 luciferase reporter, at 10 µM, stronger effect = higher value
[8] = TLR3 IRF3 reporter activation blockers – cell-based, poly I:C stimulus, luciferase, 10K MLSCN set, primary screen (AID 602277;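 active = inhibition of the reporter signal at or above 50%; inactive = inhibition below 50%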); conditions: HEK293-TLR3 RL24 IRF3 luciferase reporter, at 10 µM, stronger effect = higher value

Structure (SMILES)	cell count [1]	inhibition [1]	inhibition of aggregation [2]	nuclei count [2]	inhibition [3]	nuclei count [3]	fluorescence slope [4]	NADPH fluorescence slope [5]	fluorescence slope [6]	inhibition [7]	inhibition [8]
CSc1ccccc1NC(=O)c1noc2c1CCC2	416	2.6% (inactive)	-0.9% (inactive)	109%	-55.8% (inactive)	120%	-0.593 (inactive)	-8e-06 (inactive)	0.00589 (inactive)	-12.4% (inactive)	-50.3% (inactive)
Cc1ccc(-n2nc(-c3cccs3)cc2C(=O)NCC2CCCO2)c(C)c1 (stereo not drawn)	490	-1.7% (inactive)	-12.1% (inactive)	15.1%	-9.6% (inactive)	110%	-0.405 (inactive)	-8.6e-05 (inactive)	0.00713 (inactive)	7.58% (inactive)	20.7% (inactive)
COC(=O)C(C)C1Sc2ccccc2NC1=O (stereo not drawn)	306	3.6% (inactive)	-4.9% (inactive)	89.5%	-37.7% (inactive)	131%	-0.28 (inactive)	-5.2e-05 (inactive)	0.00684 (inactive)	12.5% (inactive)	-8.12% (inactive)
CCCN1CCN(C(=O)c2cn(CC(C)C)c(=O)c3cc(OC)c(OC)cc23)CC1	566	-25.1% (inactive)	-3.2% (inactive)	113%	-9.9% (inactive)	105%	-0.441 (inactive)	-4.3e-05 (inactive)	0.00598 (inactive)	15.6% (inactive)	20.6% (inactive)
C=Cn1c(C(=O)O)cc(CC)c1-c1ccccc1	642	-12.5% (inactive)	-22.8% (inactive)	107%	-51.5% (inactive)	112%	-0.55 (inactive)	-4.3e-05 (inactive)	0.00458 (inactive)	10.9% (inactive)	9.07% (inactive)
COc1cc(C)nc(OCCNC(=O)COc2ccc(Cl)cc2C)n1	705	23.3% (active)	-16% (inactive)	109%	-53.9% (inactive)	123%	-0.499 (inactive)	0.00012 (inactive)	0.00677 (inactive)	-3.41% (inactive)	-6.37% (inactive)
COc1ccc(CN2C(=O)CN=C2Nc2ccc(C)cc2C)cc1	809	-7.5% (inactive)	-10.3% (inactive)	122%	-3.6% (inactive)	95.6%	-0.555 (inactive)	6.9e-05 (inactive)	0.00584 (inactive)	16.8% (inactive)	23% (inactive)
CCOc1ccc2ccccc2c1/C=N/n1cncn1	416	3.4% (inactive)	9.7% (inactive)	97.3%	-92.4% (inactive)	120%	-0.605 (inactive)	-4.9e-05 (inactive)	0.0038 (inactive)	11.7% (inactive)	-8.9% (inactive)
